ChEMBL document CHEMBL1124012, “Synthesis of sulfur-containing analogues of bestatin. Inhibition of aminopeptidases by alpha-thiolbestatin analogues” (J Med Chem, 1988)

Columns and labels:
Aminopeptidase B = biological target: T1, Aminopeptidase B (Rattus norvegicus, UniProt O09175); experiment: Inhibitory activity against aminopeptidase B
T1 sequence (O09175 whole entry): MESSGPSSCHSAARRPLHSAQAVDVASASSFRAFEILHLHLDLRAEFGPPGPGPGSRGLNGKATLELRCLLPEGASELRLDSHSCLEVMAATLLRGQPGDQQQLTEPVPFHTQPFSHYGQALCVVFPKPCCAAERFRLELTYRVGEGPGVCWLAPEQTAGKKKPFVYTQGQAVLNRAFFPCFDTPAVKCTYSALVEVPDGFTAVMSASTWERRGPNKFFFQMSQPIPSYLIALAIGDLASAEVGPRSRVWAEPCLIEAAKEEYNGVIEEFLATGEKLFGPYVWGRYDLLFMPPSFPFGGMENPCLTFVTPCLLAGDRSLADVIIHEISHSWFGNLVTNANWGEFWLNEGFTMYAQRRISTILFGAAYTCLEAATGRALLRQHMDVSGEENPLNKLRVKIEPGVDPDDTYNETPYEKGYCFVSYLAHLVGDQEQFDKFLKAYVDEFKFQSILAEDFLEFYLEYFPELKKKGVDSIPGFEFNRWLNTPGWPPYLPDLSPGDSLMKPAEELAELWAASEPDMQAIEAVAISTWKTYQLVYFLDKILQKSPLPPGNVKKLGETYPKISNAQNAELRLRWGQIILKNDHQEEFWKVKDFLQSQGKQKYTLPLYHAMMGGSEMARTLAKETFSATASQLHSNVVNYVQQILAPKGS
Outline: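 Aminopeptidase B at an estimated 4.6 nM, diluted 10-fold for tight binders, in 0.1 M PIPES pH 7.0 with 0.2 M NaCl and 1 mM DTT, 25 °C. Substrate was L-arginine p-nitroanilide, used near Km, with hydrolysis read at 405 nm. Where slow binding appeared, enzyme and inhibitor were preincubated 10–20 min before substrate was added.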

Aminopeptidase N = biological target: T2, Aminopeptidase N (Sus scrofa, UniProt P15145); experiment: Inhibitory activity against Aminopeptidase M
T2 sequence (P15145 whole entry): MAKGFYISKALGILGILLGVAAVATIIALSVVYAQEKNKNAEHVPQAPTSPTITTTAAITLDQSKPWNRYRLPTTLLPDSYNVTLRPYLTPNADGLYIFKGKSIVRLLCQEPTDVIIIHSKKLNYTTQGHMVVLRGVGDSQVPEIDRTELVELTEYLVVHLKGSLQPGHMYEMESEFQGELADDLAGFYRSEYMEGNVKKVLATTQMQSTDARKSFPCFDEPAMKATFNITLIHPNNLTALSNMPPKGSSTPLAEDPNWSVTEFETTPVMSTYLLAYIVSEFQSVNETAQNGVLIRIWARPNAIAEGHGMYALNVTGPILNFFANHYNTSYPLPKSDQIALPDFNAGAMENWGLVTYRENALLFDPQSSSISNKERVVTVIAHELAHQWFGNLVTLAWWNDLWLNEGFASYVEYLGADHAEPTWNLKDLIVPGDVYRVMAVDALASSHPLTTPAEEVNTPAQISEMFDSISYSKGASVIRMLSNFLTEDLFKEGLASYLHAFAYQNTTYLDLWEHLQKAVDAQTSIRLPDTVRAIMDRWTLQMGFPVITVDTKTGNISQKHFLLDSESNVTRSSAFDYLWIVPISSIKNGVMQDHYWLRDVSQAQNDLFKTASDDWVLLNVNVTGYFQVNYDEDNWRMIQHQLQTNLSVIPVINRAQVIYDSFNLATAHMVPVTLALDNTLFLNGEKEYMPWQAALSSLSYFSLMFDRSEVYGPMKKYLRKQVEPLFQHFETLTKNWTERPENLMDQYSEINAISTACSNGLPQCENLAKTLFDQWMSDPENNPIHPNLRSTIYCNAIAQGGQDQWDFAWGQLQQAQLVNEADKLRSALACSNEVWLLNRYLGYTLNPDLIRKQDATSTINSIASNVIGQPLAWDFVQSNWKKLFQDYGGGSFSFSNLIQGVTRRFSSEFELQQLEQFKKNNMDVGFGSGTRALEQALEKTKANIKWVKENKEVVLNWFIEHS

Cytosol aminopeptidase = Cytosol aminopeptidase (Homo sapiens, UniProt P28838); experiment: Inhibitory activity against Leucine aminopeptidase; design: species or system Streptomyces olivoreticuli
Outline: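 Cytosolic leucine aminopeptidase, converted to Zn/Mg form by 4 h at 37 °C in 10 mM HEPES pH 8.0 with 5 mM MgSO4 and 1 M KCl. Assayed at 25 °C in 0.1 M Tris pH 8.5 with 5 mM MgCl2, enzyme 5 nM (1 nM for very tight binders).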

Cytosol aminopeptidase, sequence (P28838 whole entry): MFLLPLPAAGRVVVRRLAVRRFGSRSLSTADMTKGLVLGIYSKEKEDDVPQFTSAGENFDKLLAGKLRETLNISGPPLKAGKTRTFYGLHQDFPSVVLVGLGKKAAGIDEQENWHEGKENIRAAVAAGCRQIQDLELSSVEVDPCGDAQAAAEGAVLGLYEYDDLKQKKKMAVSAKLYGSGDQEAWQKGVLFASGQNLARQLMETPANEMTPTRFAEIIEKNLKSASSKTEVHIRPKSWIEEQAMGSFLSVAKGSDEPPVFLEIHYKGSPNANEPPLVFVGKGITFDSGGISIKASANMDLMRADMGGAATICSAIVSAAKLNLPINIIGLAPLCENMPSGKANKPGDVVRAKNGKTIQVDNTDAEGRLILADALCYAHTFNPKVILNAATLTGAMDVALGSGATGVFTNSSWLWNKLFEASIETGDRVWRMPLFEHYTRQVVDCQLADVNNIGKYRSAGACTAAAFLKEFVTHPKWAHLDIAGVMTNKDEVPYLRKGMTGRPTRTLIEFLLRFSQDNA

Structure (SMILES) | Ki (Aminopeptidase B) [µM] | Ki (Aminopeptidase N) [µM] | Ki (Cytosol aminopeptidase) [µM]
CC(C)CC/N=C(\S)[C@@H](O)[C@H](N)Cc1ccccc1 | > 1000 | 703 | 4.4
COC(=O)C(S)[C@H](N)Cc1ccccc1 (some centres undefined) | 159 | 307 | 300
NCCCC[C@@H](N)CO | 100 |  | 
CC(C)CCNC(=O)[C@@H](O)[C@H](N)Cc1ccccc1 | 39 | 20 | 0.51
COC(=O)C(O)[C@H](N)Cc1ccccc1 (some centres undefined) | > 1000 | 1000 | 33
CC(C)C[C@H](N)C(C)O (some centres undefined) | > 200 | 355 | 507
CC(C)C[C@@H](N)CO | > 1000 | > 1000 | > 1000

Stronger by Ki (Aminopeptidase B), values ahead:

Ki (Aminopeptidase B) [µM] | Ki (Aminopeptidase N) [µM] | Ki (Cytosol aminopeptidase) [µM] | Structure (SMILES)
0.06 |  |  | CC(C)C[C@H](NC(=O)[C@@H](O)[C@H](N)Cc1ccccc1)C(=O)O [UBENIMEX]
0.00091 | 0.11 | > 1000 | NCCCC[C@@H](N)CS
2.4 | 40.3 | 0.33 | CC(C)C[C@H](/N=C(\S)[C@@H](O)[C@H](N)Cc1ccccc1)C(=O)O
0.0064 | 9.1 | 1 | CC(C)C[C@H](NC(=O)[C@@H](S)[C@H](N)Cc1ccccc1)C(=O)O [listing 1 of 2 here]
35.7 | 32 | 26 | CC(C)CCNC(=O)[C@H](S)[C@@H](N)Cc1ccccc1
0.0046 | 4.4 | 0.55 | CC(C)C[C@H](NC(=O)[C@@H](S)[C@H](N)Cc1ccccc1)C(=O)O [listing 2 of 2 here]
4 | 4.9 | 16.7 | CC(C)CCNC(=O)[C@@H](S)[C@H](N)Cc1ccccc1
7 | 6 | > 500 | CC(C)C[C@H](N)C(C)S (some centres undefined)
0.13 | 0.02 | 450 | CC(C)C[C@@H](N)CS
